Data published in PubChem BioAssay AID463144 (The Scripps Research Institute Molecular Screening Center, 2010).

System: HEK293T G6PC promoter luciferase with RORa, 20 h
Assay: inhibitors of RORa-driven G6PC promoter, late-stage follow-up, counter-screen for RORA inverse agonist project, cell-based, luminescence, single concentration (AID 463144)
Settings: at 10 µM; active compounds read low
Outline: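 System: HEK293T cells expressing full-length RORa, SRC-2 coactivator, G6PC-promoter luciferase | Compound dosing: Single nominal dose of 10 µM per compound | Schedule: 20 h compound treatment | Measured by: Reporter luminescence | Read-out basis: Average fold change versus vehicle wells | Benchmarks: DMSO-only vehicle cells as reference | Repeats: n of 6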

O=S(=O)(Nc1ccc(C(O)(C(F)(F)F)C(F)(F)F)cc1)c1cccs1
fold change: 0.64
